Columns and labels:
[1] = Cmax in male Wistar Han rats at 10 mg/kg, po administered post overnight fasting measured upto 24 hrs by LC-MS/MS analysis; assay type: ADME, organism-based; set-up: route oral, dose 10 mg/kg, time <=24; conditions: rat, in vivo
Method in brief: (§1)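 Overnight-fasted male Wistar Han rats or Beagle dogs, two animals per group, 24 h study. IV in 60% PEG200 (rat 2 mg/kg, dog 1 mg/kg). PO in 10% Tween (rat 10 mg/kg, dog 5 mg/kg). Blood sampled up to 24 h, plasma separated by centrifugation, and drug measured by LC/MS. MRT reported for the IV route.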

[2] = Drug concentration in male Wistar Han rat at 10 mg/kg, po measured after 24 hrs by LC/MS analysis; assay type: ADME, organism-based; conditions: in vivo, read-out: Drug uptake; method in brief: as §1
[3] = Clearance in male Wistar Han rats at 2 mg/kg, iv administered post overnight fasting measured upto 24 hrs by LC-MS/MS analysis; assay type: ADME, organism-based; conditions: rat, in vivo; method in brief: as §1
[4] = Half-life in male Wistar Han rats at 2 mg/kg, iv administered post overnight fasting measured upto 24 hrs by LC-MS/MS analysis; assay type: ADME, organism-based; conditions: rat, in vivo; method in brief: as §1
[5] = Oral bioavailability in male Wistar Han rat at 10 mg/kg post overnight fasting measured upto 24 hrs by LC-MS/MS analysis; assay type: ADME, organism-based; conditions: in vivo; method in brief: as §1
[6] = AUC in male Wistar Han rats at 10 mg/kg, po administered post overnight fasting measured upto 24 hrs by LC-MS/MS analysis; assay type: ADME, organism-based; set-up: route oral, dose 10 mg/kg, time <=24; conditions: rat, in vivo; method in brief: as §1
Huh-7 [7] = test: Inhibition of NS5A in Hepatitis C virus subtype 1a infected in human HuH7 cells assessed as reduction in viral replication by luciferase reporter gene assay; assay type: cell-based
Method in brief: (§2)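 Transient replicon assay with GT1a-H77, GT1b-Con1 or chimeric replicons, electroporated into a Huh7-derived cell line. Percent inhibition of replication, read as a drop in luciferase signal, was calculated at each concentration to give EC90. Values are means of at least two experiments.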

[8] = test system: Nonstructural protein 5A (Hepatitis C virus), Q5L478 [UNDEFINED MUTATION]; test: Inhibition of NS5A L31V mutant in Hepatitis C virus subtype 1a infected in human HuH7 cells assessed as reduction in viral replication by luciferase reporter gene assay; assay type: cell-based; conditions: Huh-7
Method in brief: (§3)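 NS5A resistance variants engineered into GT1a-H77 or GT1b-Con1 replicons. Each variant replicon is transfected transiently by electroporation into a Huh7-derived cell line. Percent inhibition is taken from the drop in luciferase signal at each compound concentration, and EC90 is calculated from these. Values are means of at least two experiments.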

Huh-7 [9] = test: Inhibition of NS5A in Hepatitis C virus subtype 4a infected in human HuH7 cells assessed as reduction in viral replication by luciferase reporter gene assay; assay type: cell-based; method in brief: as §2
Huh-7 [10] = test: Inhibition of NS5A in Hepatitis C virus subtype 1b infected in human HuH7 cells assessed as reduction in viral replication by luciferase reporter gene assay; assay type: cell-based; method in brief: as §2
Huh-7 [11] = test: Inhibition of NS5A in Hepatitis C virus subtype 2a infected in human HuH7 cells assessed as reduction in viral replication by luciferase reporter gene assay; assay type: cell-based; method in brief: as §2
[12] = test system: T1, Nonstructural protein 5A (Hepatitis C virus), Q5L478 [Y93H]; test: Inhibition of NS5A Y93H mutant in Hepatitis C virus subtype 1a infected in human HuH7 cells assessed as reduction in viral replication by luciferase reporter gene assay; assay type: cell-based; conditions: Huh-7; method in brief: as §3
T1 sequence (whole entry): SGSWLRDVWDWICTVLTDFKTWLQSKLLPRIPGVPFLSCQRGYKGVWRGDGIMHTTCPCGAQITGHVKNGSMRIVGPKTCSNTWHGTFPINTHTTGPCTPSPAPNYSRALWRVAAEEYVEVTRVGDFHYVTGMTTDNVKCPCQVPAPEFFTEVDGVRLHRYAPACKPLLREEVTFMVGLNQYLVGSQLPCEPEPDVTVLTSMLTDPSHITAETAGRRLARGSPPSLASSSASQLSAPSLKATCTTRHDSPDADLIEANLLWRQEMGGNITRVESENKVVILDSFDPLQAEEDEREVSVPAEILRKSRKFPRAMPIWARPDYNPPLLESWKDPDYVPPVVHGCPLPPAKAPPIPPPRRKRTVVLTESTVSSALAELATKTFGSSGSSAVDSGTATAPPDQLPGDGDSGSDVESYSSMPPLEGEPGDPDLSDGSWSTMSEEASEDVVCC

Huh-7 [13] = test: Inhibition of NS5A in Hepatitis C virus subtype 3a infected in human HuH7 cells assessed as reduction in viral replication by luciferase reporter gene assay; assay type: cell-based; method in brief: as §2
Huh-7 [14] = test: Inhibition of NS5A in Hepatitis C virus subtype 2b infected in human HuH7 cells assessed as reduction in viral replication by luciferase reporter gene assay; assay type: cell-based; method in brief: as §2

COC(=O)N[C@H](C(=O)N1CCC[C@H]1c1ncc(-c2cc(F)c3c(c2)OC(c2ccc4c(c2)OCCC4)n2c-3cc3cc(-c4cnc([C@@H]5CCCN5C(=O)[C@@H](NC(=O)OC)C(C)C)[nH]4)ccc32)[nH]1)C(C)C.O=C(O)C(F)(F)F.O=C(O)C(F)(F)F (some centres not stated) gave a Cmax [1] of 86 nM, a concentration at 24 h [2] of 17 nM and a clearance [3] of 8 mL/min/kg. It also gave a half-life [4] of 5.8 h, a bioavailability [5] of 5% and an AUC at 24 h [6] of 1.35 µM·h.

COC(=O)N[C@H](C(=O)N1CCC[C@H]1c1ncc(-c2ccc3c(c2)OC(c2ccc(-c4ccccc4)cc2)n2c-3cc3cc(-c4cnc([C@@H]5CCCN5C(=O)[C@@H](NC(=O)OC)C(C)C)[nH]4)ccc32)[nH]1)C(C)C (mixture of isomers) gave an EC90 (Huh-7 [7]) of under 20 pM, an EC90 [8] of under 2000 pM and an EC90 (Huh-7 [9]) of under 20 pM. The EC90 (Huh-7 [10]) was under 20 pM, the EC90 (Huh-7 [11]) was under 200 pM and the EC90 [12] was 4600 pM. It also gave an EC90 (Huh-7 [13]) of under 200 pM and an EC90 (Huh-7 [14]) of 2600 pM.

With COC(=O)N[C@H](C(=O)N1CCC[C@H]1c1ncc(-c2ccc3c(c2)OC(c2cccc(-c4ccccc4)c2)n2c-3cc3cc(-c4cnc([C@@H]5CCCN5C(=O)[C@@H](NC(=O)OC)C(C)C)[nH]4)ccc32)[nH]1)C(C)C (mixture of isomers) the EC90 (Huh-7 [7]) was 5 pM, the EC90 [8] was 1000 pM and the EC90 (Huh-7 [9]) was 20 pM. It also gave an EC90 (Huh-7 [10]) of 6 pM, an EC90 (Huh-7 [11]) of 4 pM and an EC90 [12] of 21000 pM. For the same compound, the EC90 (Huh-7 [13]) was 300 pM and the EC90 (Huh-7 [14]) was 3800 pM.
